# Data taken from ChEMBL document CHEMBL1933001, “LDV peptidomimetics equipped with biotinylated spacer-arms: synthesis and biological evaluation on CCRF-CEM cell line” (Bioorg Med Chem Lett, 2012).
# Active and inactive are the calls of the source. No cut-off for these calls is given here.
# What was measured:
# [1] = molecular target: T1, Integrin alpha-4/beta-1 (Homo sapiens, UniProt P05556+P13612); test: Inhibition of alpha4beta1 integrin expressed in human CCRF-CEM cells assessed as cell adhesion to fibronectin after 1 hr by fluorimetry analysis; type: cell-based
# In short: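 Calcein-prelabelled CCRF-CEM cells (α4β1-expressing T lymphoblast-like line) were added to plates coated with fibronectin (10 µg/mL). Incubation was 1 h at 37 °C with or without increasing compound doses (1–500 µM). Adherent cells were quantified by fluorescence, and IC50 was derived from the inhibition of adhesion.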
# [2] = tested on: CCRF-CEM; test: Cytotoxicity against human CCRF-CEM cells at 200 uM after 24 hrs by propidium iodide-based flow cytometry; type: cell-based
# In short: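 CCRF-CEM cells were incubated for 24 h with increasing amounts of compound, up to 200 µM final, then stained with propidium iodide to detect dead cells by fluorescence.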
# [3] = molecular target: T1, Integrin alpha-4/beta-1; test: Induction of adhesion of alpha4beta1 integrin expressing calcein-labelled human CCRF-CEM cells to neutravidin-coated plates at 0.1 to 10 uM pre-incubated for 2 hrs measured after 1 hr by fluorimetry; type: cell-based
# In short: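 Neutravidin-coated plates were pre-treated with biotin-conjugated compound, then calcein-labelled CCRF-CEM cells were added. Adherent cells were quantified by calcein fluorescence. Untreated plates served as control.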
# [4] = molecular target: T1, Integrin alpha-4/beta-1; test: Binding affinity to alpha4beta1 integrin expressed human CCRF-CEM cells at 100 uM after 24 hrs by alexa-conjugated streptavidin-based microscopy; type: cell-based
# In short: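 Fibronectin-coated plates (10 µg/mL). Adherent CCRF-CEM cells were exposed to biotin-conjugated molecules at 100 µM for 24 h and washed extensively. Alexa 568-conjugated streptavidin was then added, and extracellular fluorescence on the cell surface was imaged. Controls were not pre-treated and received only fluorescent streptavidin.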
# [5] = tested on: HUVEC; test: Inhibition of fibronectin adhesion into HUVEC after 1 hr by fluorimetry analysis; type: functional, cell-based; conditions: Homo sapiens
# [6] = molecular target: T1, Integrin alpha-4/beta-1; test: Detachment of pre-adhered alpha4beta1 integrin expressed in calcein-labelled human CCRF-CEM cells from fibronectin at 1 to 500 uM after 24 to 48 hrs by MTT assay; type: cell-based
# T1 sequence (P05556 whole entry): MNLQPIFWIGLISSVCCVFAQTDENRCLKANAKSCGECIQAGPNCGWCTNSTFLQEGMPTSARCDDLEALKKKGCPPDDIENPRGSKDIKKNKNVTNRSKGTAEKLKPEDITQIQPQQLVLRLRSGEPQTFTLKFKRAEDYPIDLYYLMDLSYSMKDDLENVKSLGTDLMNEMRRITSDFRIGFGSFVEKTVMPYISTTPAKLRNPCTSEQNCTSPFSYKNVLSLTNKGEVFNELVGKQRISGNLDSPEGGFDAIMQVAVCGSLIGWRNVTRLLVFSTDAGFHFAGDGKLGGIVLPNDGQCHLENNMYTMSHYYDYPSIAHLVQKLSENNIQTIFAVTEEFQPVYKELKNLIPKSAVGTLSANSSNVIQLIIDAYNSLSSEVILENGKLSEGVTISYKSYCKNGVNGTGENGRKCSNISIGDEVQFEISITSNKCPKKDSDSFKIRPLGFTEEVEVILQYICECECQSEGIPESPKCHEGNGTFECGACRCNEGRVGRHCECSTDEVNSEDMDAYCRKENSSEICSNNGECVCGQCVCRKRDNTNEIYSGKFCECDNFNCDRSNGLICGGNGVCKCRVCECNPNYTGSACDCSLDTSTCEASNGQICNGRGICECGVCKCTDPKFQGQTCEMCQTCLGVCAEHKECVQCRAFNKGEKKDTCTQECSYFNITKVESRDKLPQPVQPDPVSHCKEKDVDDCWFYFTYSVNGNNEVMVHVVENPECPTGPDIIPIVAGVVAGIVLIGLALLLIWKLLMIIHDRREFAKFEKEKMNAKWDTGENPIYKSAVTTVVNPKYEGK
# T1 sequence (P13612 whole entry): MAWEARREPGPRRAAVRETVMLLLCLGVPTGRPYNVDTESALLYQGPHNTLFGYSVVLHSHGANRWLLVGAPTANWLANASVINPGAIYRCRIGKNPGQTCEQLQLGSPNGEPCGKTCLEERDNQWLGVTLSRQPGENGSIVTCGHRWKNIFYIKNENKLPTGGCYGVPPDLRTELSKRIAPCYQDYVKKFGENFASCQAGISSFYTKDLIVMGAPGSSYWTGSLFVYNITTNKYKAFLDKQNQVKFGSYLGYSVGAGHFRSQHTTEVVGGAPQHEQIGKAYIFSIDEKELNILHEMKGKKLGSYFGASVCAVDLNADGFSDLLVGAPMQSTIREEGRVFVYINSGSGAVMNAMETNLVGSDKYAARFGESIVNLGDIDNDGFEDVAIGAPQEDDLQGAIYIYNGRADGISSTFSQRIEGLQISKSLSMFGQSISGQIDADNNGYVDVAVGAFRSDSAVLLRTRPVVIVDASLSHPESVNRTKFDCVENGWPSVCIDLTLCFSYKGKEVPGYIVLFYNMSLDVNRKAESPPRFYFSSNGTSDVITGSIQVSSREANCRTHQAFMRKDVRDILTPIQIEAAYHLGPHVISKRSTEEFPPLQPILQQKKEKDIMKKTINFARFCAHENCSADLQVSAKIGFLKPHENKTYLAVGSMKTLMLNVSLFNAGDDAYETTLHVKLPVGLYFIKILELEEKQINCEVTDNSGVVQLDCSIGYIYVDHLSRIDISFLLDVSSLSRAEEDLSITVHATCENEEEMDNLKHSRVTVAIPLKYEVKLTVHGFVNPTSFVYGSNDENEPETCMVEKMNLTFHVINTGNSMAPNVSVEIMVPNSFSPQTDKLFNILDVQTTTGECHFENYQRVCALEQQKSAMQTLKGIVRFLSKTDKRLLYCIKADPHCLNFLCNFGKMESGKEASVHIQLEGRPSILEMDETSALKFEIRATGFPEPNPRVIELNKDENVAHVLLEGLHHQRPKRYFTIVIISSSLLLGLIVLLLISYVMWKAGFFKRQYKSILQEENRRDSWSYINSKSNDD
IC50 [1],Activity [3],Activity [4],Activity [6],Structure (SMILES),Activity [2],inhibition [5]
> 1000 µM,–,–,–,Cc1cccc(C)c1NC(=O)Nc1ccc(CC(=O)O)cc1,–,–
151 µM,–,–,–,Cc1cccc(C)c1NC(=O)Nc1ccc(CC(=O)NCCCCCCCCCCCCN)cc1,–,–
14.1 µM,Active,Active,–,Cc1cccc(C)c1NC(=O)Nc1ccc(CC(=O)Nc2ccc(OCC(=O)O)c(CCC(=O)NCCCCCCCCCCCCNC(=O)CCCC[C@@H]3SC[C@@H]4NC(=O)N[C@@H]43)c2)cc1,Non-toxic,–
68.4 µM,–,–,–,Cc1cccc(C)c1NC(=O)Nc1ccc(CC(=O)Nc2ccc(OCC(=O)OC(C)(C)C)c(CCC(=O)O)c2)cc1,–,–
97.7 µM,inactive,inactive,–,Cc1cccc(C)c1NC(=O)Nc1ccc(CC(=O)NCCCCCCCCCCCCNC(=O)CCCC[C@@H]2SC[C@@H]3NC(=O)N[C@@H]32)cc1,Non-toxic,–
36.3 µM,–,–,–,Cc1cccc(C)c1NC(=O)Nc1ccc(CC(=O)N[C@@H](CC(C)C)C(=O)N[C@@H](CC(=O)O)C(=O)N[C@H](C(=O)NCCc2ccccc2)C(C)C)cc1,–,inactive
2.6 µM,–,–,–,Cc1cccc(C)c1NC(=O)Nc1ccc(CC(=O)N[C@@H](CC(C)C)C(=O)N[C@@H](CC(=O)O)C(=O)N[C@H](C(=O)NCCCCCCCCCCCCN)C(C)C)cc1,–,inactive
170 µM,–,–,inactive,Cc1cccc(C)c1NC(=O)Nc1ccc(CC(=O)Nc2ccc(OCC(=O)O)c(CCC(=O)NCCOCCOCCOCCOCCOCCN)c2)cc1,–,–
123 µM,–,–,Active,Cc1cccc(C)c1NC(=O)Nc1ccc(CC(=O)Nc2ccc(OCC(=O)O)c(CCC(=O)NCCCCCCCCCCCCN)c2)cc1,–,–
